Converted amounts (≈) assume the structure as drawn.
Experiments:
Assay type in all cases: functional
[1] = system: Trichosporon inkin; test: Antifungal activity against Trichosporon inkin after 48 hrs by Etest
How it was run: (§1)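 Etest on 2% glucose-RPMI agar. Yeast suspensions were swabbed across the plates and strips applied, then incubated at 35°C for 48 h. MIC was the lowest concentration where the elliptical inhibition zone border met the strip scale. Each reading was raised to the next 2-fold dilution on the CLSI scale and converted to log2. Isolates were revived from −70°C stocks on potato dextrose or Sabouraud agar.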

[2] = system: Rhodotorula mucilaginosa; test: Antifungal activity against Rhodotorula mucilaginosa after 7 days by broth microdilution method; details: 168 h
[3] = system: Rhodotorula mucilaginosa; test: Antifungal activity against Rhodotorula mucilaginosa after 48 hrs by broth microdilution method
How it was run: (§2)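 CLSI M27-A3 broth microdilution. Isolates were identified by ITS1-5.8S-ITS2 sequencing, kept at −70°C in sterile water, and revived on potato dextrose or Sabouraud agar. Drug ranges in wells were 0.015–16 or 0.125–128 μg/ml, depending on the agent. Plates were incubated at 35°C and MICs read visually at 48 h. QC strains were C. krusei ATCC 6258 and C. parapsilosis ATCC 22019.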

[4] = system: Saccharomyces cerevisiae; test: Antifungal activity against Saccharomyces cerevisiae after 48 hrs by broth microdilution method; how it was run: as §2
[5] = system: Cutaneotrichosporon mucoides; test: Antifungal activity against Trichosporon mucoides after 48 hrs by Etest; how it was run: as §1
[6] = system: Rhodotorula mucilaginosa; test: Antifungal activity against Rhodotorula mucilaginosa after 7 days by Etest; details: 168 h
[7] = system: Magnusiomyces capitatus; test: Antifungal activity against Dipodascus capitatus after 4 days by Etest; details: 96 h
[8] = Antifungal activity against Trichosporon jirovecii after 48 hrs by Etest; details: Cutaneotrichosporon jirovecii; how it was run: as §1
[9] = system: Cutaneotrichosporon mucoides; test: Antifungal activity against Trichosporon mucoides assessed as percent susceptible isolates after 48 hrs by broth microdilution method
How it was run: (§3)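 Broth microdilution MICs (CLSI, 35°C, visual read at 48 h) were sorted into categories using CLSI M27-A3 triazole breakpoints. Susceptible was ≤1 or ≤8 μg/ml, SDD was 2 or 16–32 μg/ml, and resistant was ≥4 or ≥64 μg/ml, depending on the agent. Each category is the percentage of isolates falling in it.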

[10] = system: Trichosporon inkin; test: Antifungal activity against Trichosporon inkin after 48 hrs by broth microdilution method; how it was run: as §2
[11] = Antifungal activity against Trichosporon domesticum after 48 hrs by Etest; details: Apiotrichum domesticum; how it was run: as §1
[12] = system: Trichosporon asahii; test: Antifungal activity against Trichosporon asahii after 48 hrs by Etest; how it was run: as §1
[13] = system: Rhodotorula mucilaginosa; test: Antifungal activity against Rhodotorula mucilaginosa after 48 hrs by Etest; how it was run: as §1
[14] = system: Magnusiomyces capitatus; test: Antifungal activity against Dipodascus capitatus after 3 days by broth microdilution method; details: 72 h
[15] = system: Magnusiomyces capitatus; test: Antifungal activity against Dipodascus capitatus after 48 hrs by Etest; how it was run: as §1
[16] = system: Trichosporon asahii; test: Antifungal activity against Trichosporon asahii after 48 hrs by broth microdilution method; how it was run: as §2
[17] = Antifungal activity against Trichosporon domesticum after 48 hrs by broth microdilution method; details: Apiotrichum domesticum; how it was run: as §2
[18] = system: Cutaneotrichosporon mucoides; test: Antifungal activity against Trichosporon mucoides assessed as percent susceptible/dose-dependent isolates after 48 hrs by broth microdilution method; how it was run: as §3
[19] = system: Magnusiomyces capitatus; test: Antifungal activity against Dipodascus capitatus after 48 hrs by broth microdilution method; how it was run: as §2
[20] = system: Cutaneotrichosporon mucoides; test: Antifungal activity against Trichosporon mucoides after 48 hrs by broth microdilution method; how it was run: as §2
[21] = system: Trichosporon; test: Antifungal activity against Trichosporon sp. after 4 days by Etest; details: 96 h
[22] = system: Trichosporon; test: Antifungal activity against Trichosporon sp. after 3 days by broth microdilution method; details: 72 h
[23] = system: Saccharomyces cerevisiae; test: Antifungal activity against Saccharomyces cerevisiae after 48 hrs by Etest; how it was run: as §1
[24] = system: Saccharomyces cerevisiae; test: Antifungal activity against Saccharomyces cerevisiae after 5 days by broth microdilution method; details: 120 h
[25] = Antifungal activity against Trichosporon jirovecii after 48 hrs by broth microdilution method; details: Cutaneotrichosporon jirovecii; how it was run: as §2

MIC50 [1]: 0.06 µg/mL (≈ 0.137 µM)
MIC90 [1]: 0.125 µg/mL (≈ 0.286 µM)
MIC50 [2]: 0.5 µg/mL (≈ 1.14 µM)
MIC90 [2]: 2 µg/mL (≈ 4.57 µM)
MIC50 [3]: 0.5 µg/mL (≈ 1.14 µM)
MIC90 [3]: 2 µg/mL (≈ 4.57 µM)
MIC50 [4]: 0.03 µg/mL (≈ 0.0686 µM)
MIC90 [4]: 0.5 µg/mL (≈ 1.14 µM)
MIC50 [5]: 0.06 µg/mL (≈ 0.137 µM)
MIC90 [5]: 0.125 µg/mL (≈ 0.286 µM)
MIC50 [6]: 1 µg/mL (≈ 2.29 µM)
MIC90 [6]: 4 µg/mL (≈ 9.14 µM)
MIC50 [7]: 0.125 µg/mL (≈ 0.286 µM)
MIC90 [7]: 1 µg/mL (≈ 2.29 µM)
MIC50 [8]: 0.06 µg/mL (≈ 0.137 µM)
MIC90 [8]: 0.125 µg/mL (≈ 0.286 µM)
MIC50 [9]: 0.06 µg/mL (≈ 0.137 µM)
MIC90 [9]: 0.5 µg/mL (≈ 1.14 µM)
MIC50 [10]: 0.06 µg/mL (≈ 0.137 µM)
MIC90 [10]: 0.5 µg/mL (≈ 1.14 µM)
MIC50 [11]: 0.06 µg/mL (≈ 0.137 µM)
MIC90 [11]: 0.125 µg/mL (≈ 0.286 µM)
MIC50 [12]: 0.06 µg/mL (≈ 0.137 µM)
MIC90 [12]: 0.125 µg/mL (≈ 0.286 µM)
MIC50 [13]: 1 µg/mL (≈ 2.29 µM)
MIC90 [13]: 4 µg/mL (≈ 9.14 µM)
MIC50 [14]: 0.06 µg/mL (≈ 0.137 µM)
MIC90 [14]: 0.5 µg/mL (≈ 1.14 µM)
MIC50 [15]: 0.125 µg/mL (≈ 0.286 µM)
MIC90 [15]: 1 µg/mL (≈ 2.29 µM)
MIC50 [16]: 0.06 µg/mL (≈ 0.137 µM)
MIC90 [16]: 0.5 µg/mL (≈ 1.14 µM)
MIC50 [17]: 0.06 µg/mL (≈ 0.137 µM)
MIC90 [17]: 0.5 µg/mL (≈ 1.14 µM)
MIC50 [18]: 0.06 µg/mL (≈ 0.137 µM)
MIC90 [18]: 0.5 µg/mL (≈ 1.14 µM)
MIC50 [19]: 0.06 µg/mL (≈ 0.137 µM)
MIC90 [19]: 0.5 µg/mL (≈ 1.14 µM)
MIC50 [20]: 0.06 µg/mL (≈ 0.137 µM)
MIC90 [20]: 0.5 µg/mL (≈ 1.14 µM)
MIC50 [21]: 0.06 µg/mL (≈ 0.137 µM)
MIC90 [21]: 0.125 µg/mL (≈ 0.286 µM)
MIC50 [22]: 0.06 µg/mL (≈ 0.137 µM)
MIC90 [22]: 0.5 µg/mL (≈ 1.14 µM)
MIC50 [23]: 0.125 µg/mL (≈ 0.286 µM)
MIC90 [23]: 0.5 µg/mL (≈ 1.14 µM)
MIC50 [24]: 0.03 µg/mL (≈ 0.0686 µM)
MIC90 [24]: 0.5 µg/mL (≈ 1.14 µM)
MIC50 [25]: 0.06 µg/mL (≈ 0.137 µM)
MIC90 [25]: 0.5 µg/mL (≈ 1.14 µM)
SMILES: C[C@@H](c1nc(-c2ccc(C#N)cc2)cs1)[C@](O)(Cn1cncn1)c1cc(F)ccc1F [ISAVUCONAZOLE]
